IC50, viability and Activity data for two compounds are collected here from ChEMBL document CHEMBL5532752, “Integrating a quinone substructure into histone deacetylase inhibitors to cope with Alzheimer's disease and cancer” (RSC Med Chem, 2024).

The source made the active and inactive calls. The rule behind the calls is not given here. Where only a bound is given, the exact number is not on record here.

What is called IC50 is the point on the concentration scale where inhibition reaches its midpoint.

Data set [1] concerns SH-SY5Y. The data set is described as follows: Cytotoxicity against human SH-SY5Y cells assessed as reduction in cell viability incubated for 24 hrs by MUH reagent based spectrophotometric analysis. In kind it is functional.
Data set [2] relates to SH-SY5Y. The data set is described as follows: Cytotoxicity against human SH-SY5Y cells assessed as reduction in cell viability incubated for 48 hrs by MUH reagent based spectrophotometric analysis. In kind it is functional.
For data set [3], the system named is SH-SY5Y. The data set is described as follows: Cytotoxicity against human SH-SY5Y cells assessed as reduction in cell viability incubated for 72 hrs by MUH reagent based spectrophotometric analysis. The data set is classed as functional. In outline:
(§1)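 SH-SY5Y in DMEM/10% FBS seeded 0.75 × 10⁴ cells/well, after 24 h treated with 0.1–100 μM for 24, 48 or 72 h. Washed, incubated with MUH 0.01 mg/mL in PBS 30 min at 37 °C in the dark; fluorescence ex 330/em 450 nm, normalized to untreated cells. IC50 by nonlinear regression, log(inhibitor) vs normalized response.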

Data set [4] concerns SH-SY5Y. Nature of the data set: Cytotoxicity against human SH-SY5Y cells assessed as cell viability at 100 uM incubated for 24 to 72 hrs by MUH reagent based spectrophotometric analysis. In kind it is functional. The conditions noted are these: time 24-72 hrs, read-out: Activity. In outline:
as §1

The next data set has as its target Histone deacetylase 2 (Homo sapiens, UniProt Q92769). Nature of the data set: Inhibition of human recombinant HDAC2 using aminoluciferin-conjugated histone 4 derived acetylated lysine peptide as substrate incubated for 30 mins by bio-luminogenic assay.
Data set [5] has as its target T1, Protein deacetylase HDAC6 (Homo sapiens, UniProt Q9UBN7).
T1 sequence (Q9UBN7 whole entry): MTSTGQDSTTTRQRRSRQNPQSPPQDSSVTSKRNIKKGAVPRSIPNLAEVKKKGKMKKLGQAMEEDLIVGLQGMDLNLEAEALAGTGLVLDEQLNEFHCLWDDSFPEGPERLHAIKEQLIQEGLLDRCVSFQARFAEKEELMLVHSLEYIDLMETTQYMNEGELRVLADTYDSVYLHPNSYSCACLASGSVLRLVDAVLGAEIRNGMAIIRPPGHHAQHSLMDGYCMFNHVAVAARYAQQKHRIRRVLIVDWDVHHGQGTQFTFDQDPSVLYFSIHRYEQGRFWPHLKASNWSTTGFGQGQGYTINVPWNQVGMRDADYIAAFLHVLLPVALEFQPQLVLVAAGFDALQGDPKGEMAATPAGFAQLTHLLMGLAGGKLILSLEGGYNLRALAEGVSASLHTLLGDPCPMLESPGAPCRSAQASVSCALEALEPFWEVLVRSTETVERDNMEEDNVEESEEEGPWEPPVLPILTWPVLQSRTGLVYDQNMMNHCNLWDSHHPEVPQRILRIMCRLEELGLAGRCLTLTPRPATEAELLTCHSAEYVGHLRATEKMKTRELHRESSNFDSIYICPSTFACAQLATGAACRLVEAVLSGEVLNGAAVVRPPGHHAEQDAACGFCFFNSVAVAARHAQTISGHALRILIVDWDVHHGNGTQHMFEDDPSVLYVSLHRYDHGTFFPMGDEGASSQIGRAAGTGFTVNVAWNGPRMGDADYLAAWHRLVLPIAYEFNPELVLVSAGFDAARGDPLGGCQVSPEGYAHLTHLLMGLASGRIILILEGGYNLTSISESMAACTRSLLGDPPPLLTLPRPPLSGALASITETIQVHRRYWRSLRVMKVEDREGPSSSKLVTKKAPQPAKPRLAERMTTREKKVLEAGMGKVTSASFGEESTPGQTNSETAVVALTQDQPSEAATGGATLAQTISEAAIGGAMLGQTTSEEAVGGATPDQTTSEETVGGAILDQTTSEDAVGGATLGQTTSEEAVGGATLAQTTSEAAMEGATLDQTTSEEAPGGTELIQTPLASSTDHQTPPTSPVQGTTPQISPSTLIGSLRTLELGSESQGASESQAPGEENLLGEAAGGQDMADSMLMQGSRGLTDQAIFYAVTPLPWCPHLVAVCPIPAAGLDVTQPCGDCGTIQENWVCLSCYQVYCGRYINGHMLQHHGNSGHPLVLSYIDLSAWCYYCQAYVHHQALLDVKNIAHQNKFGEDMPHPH
Nature of the data set: Inhibition of human recombinant HDAC6 using aminoluciferin-conjugated histone 4 derived acetylated lysine peptide as substrate incubated for 30 mins by bio-luminogenic assay.

Data set [6] concerns SH-SY5Y. The data set is described as follows: Induction of oxidative stress in human SH-SY5Y cells assessed as increase in ROS production at 2 uM incubated for 24 hrs by DCFH-DA staining based fluorescence analysis. In kind it is functional, cell-based. The essentials:
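SH-SY5Y plated 1 × 10⁴ cells/well, allowed 24 h to adhere, then given 2 μM compound or vehicle for 24 h. Cells PBS-washed and loaded with 10 μM DCFDA in DMEM for 30 min, washed again; fluorescence at ex 485/em 535 nm normalized to protein content (Lowry). n = 5; mean ± SD, triplicate.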

In data set [7] the test system is SH-SY5Y. Nature of the data set: Antioxidant activity in human SH-SY5Y cells assessed as protection against […]-induced oxidative stress at 2 uM pretreated for 24 hrs followed by incubation with […] for 30 mins by DCFH-DA staining based fluorescence analysis. In kind it is functional, cell-based. The conditions noted are these: time 24.5 hrs. In outline:
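SH-SY5Y seeded 1 × 10⁴ cells/well, adhered 24 h, exposed to 2 μM compound or vehicle for 24 h, then loaded with 10 μM DCFDA in DMEM for 30 min; stress induced afterwards with 100 μM TBH in PBS for 30 min. Fluorescence read at ex 485/em 535 nm, normalized to Lowry protein; n = 5, triplicate.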

Data set [8] relates to SH-SY5Y. Nature of the data set: Potentiation of H2O2-induced cytotoxicity in human SH-SY5Y cells assessed as cell viability at 50 uM pretreated for 24 hrs followed by incubation for 1 hr with H2O2 and incubated in drug-free medium for 22 hrs by MUH reagent based spectrophotometric analysis (reference value: 50.8%). The conditions noted are these: time 25 hrs, read-out: Activity. The data set is classed as functional.

The subject of data set [9] is Neurosphere. Nature of the data set: Neuroprotective activity against C57BL/6N mouse neurosphere assessed as increase in NPC proliferation by measuring increase in neurospheres number at 2.5 to 5 uM measured after 7 days by bright field microscopy. The data set is classed as functional, tissue-based. As to conditions: dose 2.5-5 µM, time 7.0 day. In outline: (§2)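 Neurospheres from sub-ventricular zone of 8-month-old male C57BL/6N mice, dissociated with Accutase, plated as single cells 5 × 10³/well in suspension in EGF/FGF2/N2/B27 medium with 2.5–50 μM compound or DMSO for 7 days. Daily brightfield live imaging; sphere count and total area per image, aggregates >400 μm² only.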

Data set [10] has as its system Neurosphere. The data set is described as follows: Neuroprotective activity against C57BL/6N mouse neurosphere assessed as effect on neurospheres size at 2.5 to 5 uM measured after 7 days by bright field microscopy. In kind it is functional, tissue-based. The conditions noted are these: dose 2.5-5 µM, time 7.0 day. In outline:
as §2

The subject of data set [11] is Neurosphere. The data set is described as follows: Toxicity against C57BL/6N mouse neurosphere at 25 to 50 uM measured after 7 days by bright filed microscopy. In kind it is tissue-based. The conditions noted are these: in vitro, 168 h. The essentials:
as §2

The subject of data set [12] is SH-SY5Y. Nature of the data set: Cytotoxicity against human SH-SY5Y cells assessed as reduction in cell viability at 1 uM pretreated with antioxidant, NAC for 1 hr followed by incubation with drug for 24 hrs by MUH reagent based spectrophotometric analysis. The data set is classed as functional. The essentials: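 SH-SY5Y pretreated 1 h with 2 mM NAC, then exposed to compound at 1 or 10 μM for 24 h. Viability read by MUH hydrolysis (0.01 mg/mL, 30 min, 37 °C; ex 330/em 450 nm) as percent of untreated cells; two-way ANOVA with Tukey post hoc.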

Sequence of Histone deacetylase 2 (Q92769 whole entry): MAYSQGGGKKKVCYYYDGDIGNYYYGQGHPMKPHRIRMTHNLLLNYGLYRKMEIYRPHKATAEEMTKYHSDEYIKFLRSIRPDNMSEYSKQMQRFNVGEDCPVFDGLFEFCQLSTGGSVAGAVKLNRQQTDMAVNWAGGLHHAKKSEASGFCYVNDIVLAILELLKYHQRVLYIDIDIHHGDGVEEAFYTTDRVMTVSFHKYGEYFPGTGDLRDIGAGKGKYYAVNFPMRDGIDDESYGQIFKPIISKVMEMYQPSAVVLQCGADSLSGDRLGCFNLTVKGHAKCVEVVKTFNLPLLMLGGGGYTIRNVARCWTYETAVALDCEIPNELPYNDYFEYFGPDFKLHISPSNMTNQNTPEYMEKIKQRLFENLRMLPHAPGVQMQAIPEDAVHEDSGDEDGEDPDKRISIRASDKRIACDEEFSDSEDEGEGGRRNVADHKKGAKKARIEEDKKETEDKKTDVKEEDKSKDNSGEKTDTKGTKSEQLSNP

For `CC1=C(NCCCCNC(=O)CS)C(=O)c2ccccc2C1=O`, the 50% inhibitory concentration (IC50) in the data set with SH-SY5Y [1] was above 100 µM; in the data set with SH-SY5Y [2] it was above 100 µM; with SH-SY5Y [3] it was above 100 µM; at Histone deacetylase 2, 25.2 µM; in [5], 30 µM. Besides, in the data set with SH-SY5Y [4], the viability at 100 µM turned out to be 70%. The outcome with SH-SY5Y [6], with SH-SY5Y [7] and with Neurosphere [10] was inactive. Also, in the data set with SH-SY5Y [8], the viability at 50 µM was found to be 28.2%. Besides, in the data set with Neurosphere [9], the result was Active. In addition, the Activity result in the data set with Neurosphere [11] is given as “Toxic”.
Consider `CC1=C(NCc2ccc(C(=O)Nc3ccccc3N)cc2)C(=O)c2ccccc2C1=O`, for which the IC50 in the data set on SH-SY5Y [1] came to 1.56 µM; with SH-SY5Y [2] it was 0.78 µM; with SH-SY5Y [3], 0.62 µM; at Histone deacetylase 2, 2.1 µM; in data set [5], 3.76 µM. Also, the result in the data set on SH-SY5Y [6] was Active. The outcome in the data set on SH-SY5Y [7] and in the data set with SH-SY5Y [12] was inactive.
